Results taken from ChEMBL document CHEMBL1811780, “Could LogP be a principal determinant of biological activity in 18-crown-6 ethers? Synthesis of biologically active adamantane-substituted diaza-crowns” (Eur J Med Chem, 2011).

Tests used:
HeLa = test: Antiproliferative activity against human HeLa cells after 72 hrs by MTT assay; assay type: functional
Summary of the method: (§1)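 Adherent monolayers grown in DMEM with 10% FBS, 2 mM L-glutamine, penicillin and streptomycin at 37 °C, 5% CO2. Cells seeded on day 0, then given five 10-fold dilutions (10^-8 to 10^-4 mol/L), DMSO at most 0.25%, for 72 h. MTT read at 570 nm. GI50 from linear regression of percentage growth around 50%. Quadruplicate points; mean of three experiments.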

MIA PaCa-2 = test: Antiproliferative activity against human MIAPaCa2 cells after 72 hrs by MTT assay; assay type: functional; conditions: MIA PaCa-2, 72 h; summary of the method: as §1
NCI-H460 = test: Antiproliferative activity against human H460 cells after 72 hrs by MTT assay; assay type: functional; conditions: NCI-H460, 72 h; summary of the method: as §1
MCF7 = test: Antiproliferative activity against human MCF7 cells after 72 hrs by MTT assay; assay type: functional; conditions: MCF7, 72 h; summary of the method: as §1
SW-620 = test: Antiproliferative activity against human SW620 cells after 72 hrs by MTT assay; assay type: functional; conditions: SW-620, 72 h; summary of the method: as §1
Bacillus subtilis = test: Antibacterial activity against Bacillus subtilis after 70 mins; assay type: functional, organism-based
Escherichia coli = test: Antibacterial activity against Escherichia coli assessed as growth inhibition at 10^-4 M after 105 mins; assay type: functional; conditions: 1.75 h, read-out: GI
Summary of the method: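 E. coli grown in LB at 37 °C with shaking to OD600 ≈0.1. Culture split into untreated control and four treated aliquots at 10^-4, 10^-5, 10^-6 and 10^-7 M. Grown 105 min (about three mass doublings) at 37 °C. Dilutions in phosphate buffer plated on LB, incubated overnight at 37 °C, CFU counted. % growth inhibition and GI50 derived as for tumour cells. Quadruplicate, at least two experiments.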

HCT-116 = test: Antiproliferative activity against human HCT116 cells after 72 hrs by MTT assay; assay type: functional; conditions: HCT-116, 72 h; summary of the method: as §1
MOLT-4 = test: Antiproliferative activity against human MOLT4 cells after 72 hrs by MTT assay; assay type: functional; conditions: MOLT-4, 72 h
Summary of the method: as §1, with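 “MOLT-4” for “Adherent monolayers”, “suspension in RPMI” for “DMEM”, “Treated with” for “Cells seeded on day 0, then given”, “by” for “from”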

Row | Compound | GI50 (HeLa) [µM] | GI50 (MIA PaCa-2) [µM] | GI50 (NCI-H460) [µM] | GI50 (MCF7) [µM] | GI50 (SW-620) [µM] | IC50 (Bacillus subtilis) [µM] | inhibition of growth at 100 µM (Escherichia coli) [%] | GI50 (HCT-116) [µM] | GI50 (MOLT-4) [µM]
1 | C(CN1CCOCCOCCOCCOCCOCC1)CC12CC3CC(CC(C3)C1)C2 | 14 | 11 | 15 | 6 | 9 | – | – | – | –
2 | c1ccc(CN2CCOCCOCCOCCOCCOCC2)cc1 | – | – | > 100 | > 100 | > 100 | 1580 | – | – | –
3 | O=C(CC12CC3CC(CC(C3)C1)C2)N1CCOCCOCCN(C(=O)CC23CC4CC(CC(C4)C2)C3)CCOCCOCC1 | – | – | 14 | 5 | 12 | 45.7 | < 15 | 6 | 6
4 | C1COCCOCCNCCOCCOCCN1 | > 100 | > 100 | > 100 | > 100 | > 100 | 1580 | – | > 100 | > 100
5 | C1COCCOCCN(CCC23CC4CC(CC(C4)C2)C3)CCOCCOCCO1 | 16 | 12 | 15 | 8 | 9 | 25.1 | – | – | –
6 | CC(C)(C)c1cc2c(c(C(C)(C)C)c1)OCCOCCOc1c(cc(C(C)(C)C)cc1C(C)(C)C)OCCOCCO2 | – | – | – | – | – | 1580 | < 15 | – | –
7 | O=C(NCC(=O)N1CCOCCOCCN(C(=O)CNC(=O)OCc2ccccc2)CCOCCOCC1)OCc1ccccc1 | – | – | – | – | – | 1580 | – | – | –
8 | c1ccc2c(c1)OCCOCCOc1ccccc1OCCOCCO2 | – | – | – | – | – | 380 | < 15 | – | –
9 | C1COCC23CC4CC(C2)CC(COCCOCC25CC6CC(CC(CO1)(C6)O2)C5)(C4)O3 | 17 | 2 | 4 | 13 | 3 | 1580 | < 15 | – | –
10 | O=C(CC12CC3CC(CC(C3)C1)C2)N1CCOCCOCCOCCOCCOCC1 | > 100 | > 100 | > 100 | > 100 | > 100 | – | < 15 | – | –
11 | C1COCCOCCOCCOCCOCCN1 | – | – | > 100 | > 100 | > 100 | 1580 | – | – | –
12 | O=C(CCC12CC3CC(CC(C3)C1)C2)N1CCOCCOCCOCCOCCOCC1 | 28 | 30 | 72 | 17 | 13 | 1580 | < 15 | – | –
